# Measured values published in ChEMBL document CHEMBL4390648, “Chemical synthesis, crystal structure, versatile evaluation of their biological activities and molecular simulations of novel pyrithiobac derivatives” (Eur J Med Chem, 2019).
# Active and inactive are the calls of the source. The calls are words filed in the database; no cut-off is given here.
# Assays:
# [1] = system: Severe acute respiratory syndrome-related coronavirus; test: Inhibition of SARS coronavirus M protease using AVLQSGFRKK as substrate at 20 uM by FRET assay relative to control
# Method in brief: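 Purified SARS-CoV Mpro assayed by FRET. Protein, compound and substrate were preheated at 37 °C and oscillated. Fluorescence (ex 320/em 405 nm) was read every 5 s for 200 reads.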
# Arabidopsis thaliana [2] = test: Inhibition of Arabidopsis thaliana AHAS catalytic subunit using pyruvate as substrate at 10 uM measured after 30 mins by colorimetric method relative to control
# Method in brief: (§1)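 Colorimetric assay in 50 mM potassium phosphate pH 7.0 with 50 mM pyruvate, 1 mM thiamine diphosphate, 10 mM MgCl2 and 10 μM FAD. Incubated 30 min at 37 °C for plant AHAS and 30 °C for fungal AHAS. Acetolactate formed was then quantified.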
# Ceratobasidium cereale [3] = test: Antifungal activity against Rhizoctonia cerealis assessed as reduction in growth mycelium growth rate method relative to control; type: functional, organism-based
# Method in brief: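 EC50 against R. cerealis derived from mycelium growth-rate inhibition over a concentration series, using a probit fit: Probit = m(log10[I] − log10[EC50]) + 5.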
# Candida albicans [4] = test: Antifungal activity against Candida albicans SC5314 grown in RPMI 1640 medium incubated for 24 hrs by microdilution method; type: functional; conditions: SC5314, 24 h
# Method in brief: (§2)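 C. albicans standard strain SC5314 and clinical isolates g5 and 17# tested by broth microdilution in YNB or RPMI 1640 medium. Plates incubated at 35 °C for up to 72 h, with visual readings taken at 24 h. MIC taken as the lowest concentration preventing visible growth.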
# Fusarium fujikuroi = test: Antifungal activity against Gibberella fujikuroi assessed as reduction in growth at 50 mg/l by mycelium growth rate method relative to control; type: functional
# Method in brief: (§3)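 Mycelium growth rate method against S. sclerotiorum, P. capsici, P. piricola, R. cerealis, W. anthracnose and R. bakanae. Each compound tested at 50 mg/L, with chlorothalonil and PTB as controls. Relative inhibitory ratio (%) calculated from mycelial growth.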
# Sclerotinia sclerotiorum = test: Antifungal activity against Sclerotinia sclerotiorum assessed as reduction in growth at 50 mg/l by mycelium growth rate method relative to control; type: functional; method in brief: as §3
# Candida albicans [5] = test: Antifungal activity against Candida albicans SC5314 grown in YNB medium incubated for 24 hrs by microdilution method; type: functional; conditions: SC5314, 24 h; method in brief: as §2
# Candida albicans [6] = test: Inhibition of Candida albicans AHAS catalytic subunit at 10 uM using pyruvate as substrate measured after 30 mins by colorimetric method relative to control; method in brief: as §1
# Tobacco mosaic virus [7] = test: Antiviral activity against Tobacco mosaic virus inoculated in Nicotiana tabacum leaves assessed as passivation by measuring local lesion numbers at 500 mg/l pre-incubated with virus for 30 mins followed by inoculation and measured up to 4 days; type: functional
# Method in brief: (§4)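 Passivation assay: TMV mixed with an equal volume of compound solution for 30 min, then rubbed onto the left half of N. tabacum L. leaves. The right half received virus mixed with solvent as control. Local lesions counted 3–4 days after inoculation. Compounds tested at 500 or 100 mg/L.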
# Candida albicans [8] = test: Antifungal activity against Candida albicans isolate 17 grown in YNB medium incubated for 24 hrs by microdilution method; type: functional; conditions: isolate 17, 24 h; method in brief: as §2
# Mythimna separata = test: Insecticidal activity against Mythimna separata assessed as larval mortality at 600 mg/l by leaf-dip method; type: functional
# Ceratobasidium cereale [9] = test: Antifungal activity against Rhizoctonia cerealis assessed as reduction in growth at 50 mg/l by mycelium growth rate method relative to control; type: functional; method in brief: as §3
# Phytophthora capsici = test: Antifungal activity against Phytophthora capsici assessed as reduction in growth at 50 mg/l by mycelium growth rate method relative to control; type: functional; method in brief: as §3
# Candida albicans [10] = test: Antifungal activity against Candida albicans isolate g5 grown in RPMI 1640 medium incubated for 24 hrs by microdilution method; type: functional; conditions: isolate g5, 24 h; method in brief: as §2
# Arabidopsis thaliana [11] = test: Inhibition of Arabidopsis thaliana AHAS catalytic subunit using pyruvate as substrate at 100 uM measured after 30 mins by colorimetric method relative to control; method in brief: as §1
# [12] = system: Botryosphaeria berengeriana; test: Antifungal activity against Physalospora pyricola assessed as reduction in growth at 50 mg/l by mycelium growth rate method relative to control; type: functional; method in brief: as §3
# [13] = system: Brassica rapa subsp. oleifera; test: Herbicidal activity against Brassica campestris L assessed as inhibition of rape root growth at 100 mg/l root growth incubated for 48 hrs relative to control; type: functional
# Method in brief: (§5)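 Rape seeds soaked in distilled water for 4 h, then placed on filter paper wetted with inhibitor solution, 15 seeds per 6-cm dish. Germinated in the dark at 28 °C for 48 h. Mean length of 10 roots per plate measured.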
# Candida albicans [14] = test: Inhibition of Candida albicans AHAS catalytic subunit at 100 uM using pyruvate as substrate measured after 30 mins by colorimetric method relative to control; method in brief: as §1
# [15] = system: Brassica rapa subsp. oleifera; test: Herbicidal activity against Brassica campestris L assessed as inhibition of rape root growth at 10 mg/l root growth incubated for 48 hrs relative to control; type: functional; method in brief: as §5
# Tobacco mosaic virus [16] = test: Antiviral activity against Tobacco mosaic virus inoculated in Nicotiana tabacum leaves assessed as passivation by measuring local lesion numbers at 100 mg/l pre-incubated with virus for 30 mins followed by inoculation and measured up to 4 days; type: functional; method in brief: as §4
# Candida albicans [17] = test: Antifungal activity against Candida albicans isolate g5 grown in YNB medium incubated for 24 hrs by microdilution method; type: functional; conditions: isolate g5, 24 h; method in brief: as §2
# Candida albicans [18] = test: Antifungal activity against Candida albicans isolate 17 grown in RPMI 1640 medium incubated for 24 hrs by microdilution method; type: functional; conditions: isolate 17, 24 h; method in brief: as §2
# Colletotrichum = test: Antifungal activity against Colletotrichum (W. anthracnose) assessed as reduction in growth at 50 mg/l by mycelium growth rate method relative to control; type: functional; method in brief: as §3
SMILES,inhibition [1] [%],inhibition (Arabidopsis thaliana [2]) [%],MIC (Candida albicans [4]) [µg/mL],inhibition at 50 µg/mL (Fusarium fujikuroi) [%],inhibition at 50 µg/mL (Sclerotinia sclerotiorum) [%],MIC (Candida albicans [5]) [µg/mL],inhibition (Candida albicans [6]) [%],inhibition at 500 µg/mL (Tobacco mosaic virus [7]) [%],MIC (Candida albicans [8]) [µg/mL],inhibition at 50 µg/mL (Ceratobasidium cereale [9]) [%],inhibition at 50 µg/mL (Phytophthora capsici) [%],MIC (Candida albicans [10]) [µg/mL],inhibition (Arabidopsis thaliana [11]) [%],inhibition at 50 µg/mL [12] [%],inhibition (INH) [13] [%],inhibition (Candida albicans [14]) [%],inhibition (INH) [15] [%],MIC (Candida albicans [17]) [µg/mL],MIC (Candida albicans [18]) [µg/mL],inhibition at 50 µg/mL (Colletotrichum) [%],other results
COc1cc(OC)nc(Sc2ccc(C(=O)O)cc2F)n1,26.8,40,> 100,48.5,83.3,> 100,81.7,46.5,> 100,91.7,58.3,> 100,100,50,82.2,91.7,48,> 100,> 100,40.5,EC50 (Ceratobasidium cereale [3]): 11.8 µg/mL; mortality at 600 µg/mL (Mythimna separata): 30%; inhibition at 100 µg/mL (Tobacco mosaic virus [16]): 6.8%
COc1nc(OC)nc(Oc2cccc(I)c2)n1,0,8.9,> 100,6.1,66.7,> 100,0,17.1,> 100,90.5,33.3,> 100,84.7,59.4,88.1,29.4,80.2,> 100,> 100,23.8,EC50 (Ceratobasidium cereale [3]): 10.9 µg/mL; inhibition (Tobacco mosaic virus [16]): inactive
COc1nc(OC)nc(Sc2ccc(C#N)cc2Cl)n1,12.8,43.2,> 100,42.4,36.1,> 100,65.4,29.6,> 100,54.8,8.3,> 100,89.6,60.9,60.3,73.6,28.4,> 100,> 100,33.3,mortality at 600 µg/mL (Mythimna separata): 30%; inhibition (Tobacco mosaic virus [16]): inactive
N#Cc1c(Cl)c(Cl)c(Cl)c(C#N)c1Cl [CHLOROTHALONIL],,,,75.4,87.6,,,,,96.8,80.8,,,92.5,,,,,,78.6,EC50 (Ceratobasidium cereale [3]): 5.3 µg/mL
COc1nc(OC)nc(Sc2ccc(F)cc2C(=O)O)n1,94.5,3.3,> 100,30.3,55.6,> 100,56.1,0,50,57.1,16.7,> 100,68.6,45.3,33.3,77.6,1.6,> 100,100,19,mortality at 600 µg/mL (Mythimna separata): 80%; inhibition (Tobacco mosaic virus [16]): inactive
COc1nc(OC)nc(Sc2ccc(C(=O)O)c(C(F)(F)F)c2)n1,22.2,21.8,> 100,36.4,75,> 100,8.6,42.3,> 100,38.1,8.3,> 100,75.5,43.8,16.5,21.2,4,> 100,> 100,16.7,mortality at 600 µg/mL (Mythimna separata): 80%; inhibition at 100 µg/mL (Tobacco mosaic virus [16]): 6.2%
COc1nc(OC)nc(Sc2cccc(F)c2C#N)n1,90.8,34.5,100,24.2,63.9,6.25,46.3,0,3.12,52.4,33.3,100,86.5,45.3,26.2,70.4,2.2,12.5,100,42.9,mortality at 600 µg/mL (Mythimna separata): 20%; inhibition (Tobacco mosaic virus [16]): inactive
